# Sampled rows, rich in hits. Any-hit rate of the full collection: about 2.7%.
# LYP act: LYP (human) phosphatase activation. recombinant LYP, DiFMUP fluorescence; 0 = plate median, 100 = signal doubled. activation, % at 2 µM. 96,000 compounds, 0.11% hits. Q9Y2R2;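 active = activation at 2 µM above a set limit, the mean plus 5 SD, cut at about 37% in these data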
# PLAP act: human PLAP activation. purified PLAP enzyme, luminescent substrate read-out; stronger effect = higher value. activation fold at 20 µM. 96,000 compounds, 1.2% hits. AID 696; in the data active = activation fold above about 2
# Target sequence (P05187 whole entry, looked up): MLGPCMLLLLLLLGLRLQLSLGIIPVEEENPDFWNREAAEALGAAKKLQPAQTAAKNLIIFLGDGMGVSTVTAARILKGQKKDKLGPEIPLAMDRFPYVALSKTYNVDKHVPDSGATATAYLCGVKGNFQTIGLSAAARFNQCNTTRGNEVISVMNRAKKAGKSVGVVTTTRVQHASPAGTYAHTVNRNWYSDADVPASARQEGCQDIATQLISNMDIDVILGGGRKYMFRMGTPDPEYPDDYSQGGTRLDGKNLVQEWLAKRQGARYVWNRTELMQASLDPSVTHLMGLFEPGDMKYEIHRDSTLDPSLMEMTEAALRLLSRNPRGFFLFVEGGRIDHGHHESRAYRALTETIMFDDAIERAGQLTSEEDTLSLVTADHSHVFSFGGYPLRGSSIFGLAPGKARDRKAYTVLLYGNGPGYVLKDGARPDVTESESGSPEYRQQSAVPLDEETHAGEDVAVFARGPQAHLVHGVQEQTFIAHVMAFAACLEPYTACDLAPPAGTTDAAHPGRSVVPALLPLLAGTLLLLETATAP
# PLK1 inh: inhibitors of human PLK1 kinase; inhibition, % at 10 µM; recombinant PLK1 kinase, TR-FRET peptide phosphorylation; 97,000 compounds, 0.53% hits;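 active = inhibition of 50% or more in the single-concentration screen; inactive = inhibition below 50%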;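 note: 0% = DMSO max control and 100% = H-89 dihydrochloride min control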
# PTPN22 inh 2: inhibitors of human LYP (PTPN22) phosphatase; recombinant LYP catalytic domain, DiFMUP fluorescence; inhibition, % at 2 µM; 96,000 compounds, 0.21% hits;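 active = inhibition at 2 µM at or above a set limit, the screen mean plus 3 SD, cut at about 24% in these data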;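 note: 0% = DMSO with enzyme and 100% = enzyme fully blocked by orthovanadate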
# HIV Rev-RRE inh: HIV Rev-RRE protein-RNA interaction inhibition. 97,000 compounds, 0.79% hits. inhibition, % at 8 µM. P05866. AID 704. Rev peptide-RRE RNA binding, FRET;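 active = inhibition above the screen-wide mean plus 3 SD, cut at about 35% in these data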;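 note: 0% = median DMSO wells and 100% = median Neomycin B control wells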
#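 Test system: labelled RRE RNA duplex and labelled Rev peptide. Times: 5 min compound–RNA preincubation, then 15 min with peptide, 25 °C. Doses: single-dose 8 µM. Measured by: FRET, excitation 480 nm, emission 540 nm donor and 671 nm acceptor. Measure: % inhibition of FRET ratio versus controls.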
# PLK1 PBD inh: Plk1 (human) PBD binding inhibition; P53350; Plk1 PBD phosphopeptide binding, fluorescence polarization; inhibition, %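 (tested at about 20 µM)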; 97,000 compounds, 0.13% hits; AID 693; in the data active = inhibition above about 34%, passing the limit was not always enough
# Numbers without * were called inactive; x = no result given; [ ] = remark or other dose.
SMILES,LYP act,PLAP act,PLK1 inh,PTPN22 inh 2,HIV Rev-RRE inh,PLK1 PBD inh
O=C(Nc1ccc2c(c1)OCO2)C1CCN(Cc2cnn(-c3ccccc3)c2-n2cccc2)CC1,-9,2.9*,-9,7,14,-4
COC1(OC)N=C(N)C2(C#N)C(c3ccccc3)NC(C)=CC12C#N (stereo not given),0,1,-18,3,7,-27
C=CCSc1ncccc1C(=O)O,4,0.9,-9,-10,1,26
S=C(Nc1ccc(N2CCOCC2)cc1)Nc1ccc2nc(-c3ccco3)c(-c3ccco3)nc2c1,-8,1.4,0,10,104*[fluorescence artefact?],-46
O=S(=O)(/N=C(/Nc1ccccc1F)c1ccccc1)c1ccccc1,-6,1.1,-10,6,-1,21
CC1=NN(C(=O)Cc2ccc([N+](=O)[O-])cc2)C(O)(c2cccnc2)C1 (stereo not given),-2,1.3,-8,6,6,-4
COC(=O)Cc1[nH]nc2c1C(c1cccc(OC)c1OC)C(C#N)=C(N)O2 (stereo not given),x,2*,x,x,x,x
COc1ccc(OCC(=O)Nc2ccc(S(=O)(=O)N3CCOCC3)cc2)cc1,11,0.8,-4,-10,7,-11
CCOC(=O)c1cnc(Nc2nc3ccccc3o2)nc1CN1CCN(c2ccccc2)CC1,9,x,-7,-11,3,-23
CCn1cc(Cl)c(C(=O)Nc2nc3ccccc3n2CCN2CCCCC2)n1,-1,2.3*,-1,-2,0,1
Cc1ccc(O)c(C(=O)c2cc(C#N)c(=O)n(CC3CCCO3)c2)c1 (stereo not given),3,1.3,-4,3,6,-9
COCCn1c(C)cc2c(c1=O)C(c1ccccc1F)C(C#N)=C(N)O2 (stereo not given),6,0.9,-7,-2,8,-29
CCN1CCc2c(sc(N)c2C(N)=O)C1,-4,1.1,-10,7,63*,-10
N#CC1=C(N)Oc2n[nH]c(-c3cccs3)c2C1C1C=CCCC1 (stereo not given),16,0.8,-10,-14,5,14
Cc1c(NCc2cc(Cl)ccc2O)c(=O)n(-c2ccccc2)n1C,14,1.2,-3,-12,-2,-10
O=C(COc1ccc(S(=O)(=O)N2CCCC2)cc1Cl)NC1CCCC1,-5,1.1,-3,4,8,-7
CCOC(=O)c1cc(NC(=O)N(CC)C2CCCCC2)c(C)nc1C,-15,1.5,-11,18,3,16
c1ccc(-c2nnc(SCc3nc4ccccc4[nH]3)n2Cc2ccco2)nc1,6,2.6*,0,-7,2,-18
COCCNC(=O)c1ccc2c(=O)n(Cc3ccco3)c(SCC(=O)NC3CCCC3)nc2c1,-2,2.2*,1,0,6,-20
CCOC(=O)c1ccc(Nc2c(CC)c(C)nc3ncnn23)cc1,-14,x,-9,10,-4,-20
O=S(=O)(Nc1nc2ccccc2nc1NCc1ccco1)c1ccc(Cl)cc1,-4,1.1,-7,0,13,0
O=C(CSc1nnc(-c2ccc(Cl)s2)o1)N1CCCc2ccccc21,-24,0.8,-12,24*,11,12
CCC(C)N(C)Cc1cccc(C2(O)CCN(S(=O)(=O)c3ccc(F)cc3)CC2)c1 (stereo not given),1,1.3,-6,-4,-1,13
CCN(CC)c1ccc(SS(=O)(=O)O)cc1,-5,0.9,-16,8,6,1
O=C1/C(=C/c2ccc(N3CCOCC3)o2)SC(=Nc2ccccc2)N1CCc1c[nH]c2ccccc12,-4,1.3,-20,8,136*[fluorescence artefact?],-177
SMILES,LYP act,PLAP act,PLK1 inh,PTPN22 inh 2,HIV Rev-RRE inh,PLK1 PBD inh
Cc1csc2nc(CCNS(=O)(=O)c3cccs3)cn12,9,2.9*,-2,-10,8,-9
Cc1cc(=O)[nH]c(SCc2cccc(Br)c2)n1,-7,1.2,-7,3,5,-7
CCc1cc(C)cc(OCCNC(=O)c2ncn[nH]2)c1,17,2*,-11,-18,3,8
O=C(Nc1nc2ccccc2n1CCN1CCCCC1)c1ccco1,-8,1.4,-7,6,-4,12
O=C(COC(=O)c1ccc2ccccc2c1)Nc1ncc(C(F)(F)F)cc1Cl,-8,1.1,1,11,12,19
CCCOc1ccccc1C1C(C(=O)OC)=CN(C(C)C)C=C1C(=O)OC,-1,2*,-7,0,6,-4
Cc1ccc(-c2csc(NC(=O)c3cccc(N4C(=O)CCC4=O)c3)n2)o1,x,x,67*,x,3,9
NC1=NC2(CCC(c3ccccc3)CC2)n2c(nc3ccccc32)N1 (stereo not given),-11,2.8*,4,11,3,-11
Cc1ccc2c(c1)c1c(n2CC(O)CNC(CO)(CO)CO)CCCC1 (stereo not given),x,1.7,63*,x,5,23
Cc1cccc(CSc2ncnc3nc[nH]c23)c1,x,2.2*,x,x,x,x
O=C(O)C1CC(=O)N(c2ccc3c(c2)OCCO3)C1 (stereo not given),3,1.1,-3,0,7,11
C=CCNC(=S)NNC(=O)C(CCC(C)C)CC(C)(C)O (stereo not given),-6,2.7*,4,6,4,-4
Nn1c(SCC(=O)N2CCN(S(=O)(=O)c3ccccc3)CC2)nnc1-c1cccs1,-4,1,-9,6,7,5
CCOc1ccc(OCC)c(NC(=O)CN(c2ccc(C)cc2)S(=O)(=O)c2c(C)noc2C)c1,-1,1.5,-2,0,7,2
Cc1cc(Cl)c(S(=O)(=O)NC(C(=O)O)C(C)C)cc1OCC(=O)NC1CCCCC1 (stereo not given),-1,2*,-7,4,-3,3
O=C1CCc2nc3sc4c(c3c(=O)n2N1)CCCC4,2,x,-13,-3,0,4
C/C(N)=C(/C#N)C(=O)COC(=O)c1ccncc1,0,2.3*,0,-2,10,18
O=C(CN1CCN(S(=O)(=O)c2ccc(Cl)cc2)CC1)NC(=O)NC1CCCCC1,1,2*,-7,-4,7,1
C=CCc1ccc(OCCCCN2CC(C)OC(C)C2)c(OC)c1 (stereo not given),-3,2*,2,4,9,17
CCn1nccc1C(=O)Nc1ccc(Cl)cn1,8,1,-9,-6,-2,-12
CC(=O)N(CN1C(=O)c2ccccc2C1=O)c1cccc(C)c1,-8,1.2,-10,6,5,-1

# Screening results deposited in PubChem by several laboratories.
